Here are results for one compound from ChEMBL document CHEMBL4261600 (Eur J Med Chem, 2018).

Molecules are shown by their SMILES.

Data set [1] relates to ALK tyrosine kinase receptor (Homo sapiens), Q9UM73 [L1196M]. The data set is described as follows: Binding affinity to wild-type human partial length ALK L1196M mutant (I1088 to E1409 residues) expressed in mammalian expression system assessed as remaining unbound target protein level at 1000 nM by Kinomescan method relative to control. The method, boiled down: (§1)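 Profiled in a KINOMEscan binding panel with the inhibitor at a single concentration of 1 μM. Binding to each kinase was read out as percent of control, relative to a DMSO control. Strong binders were defined as those with a percent control value below 1.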

The target in data set [2] is Phosphatidylinositol 5-phosphate 4-kinase type-2 gamma (Homo sapiens) (UniProt Q8TBX8). As to the kind of experiment: Binding affinity to wild-type human partial length PIP5K2C (M1 to A421 residues) expressed in mammalian expression system assessed as remaining unbound target protein level at 1000 nM by Kinomescan method relative to control.
A short description of data set [3]: MRT (0 to t) in mouse at 10 mg/kg, po by LC-MS/MS analysis. It is filed as ADME, organism-based. Particulars: in vivo.
Data set [4] deals with cAMP-dependent protein kinase catalytic subunit alpha (Homo sapiens) (UniProt P17612). The data set is described as follows: Binding affinity to wild-type human partial length PKAC-alpha (G10 to F351 residues) expressed in bacterial expression system assessed as remaining unbound target protein level at 1000 nM by Kinomescan method relative to control.
Data set [5] addresses AP2-associated protein kinase 1 (Homo sapiens) (UniProt Q2M2I8). The data set is described as follows: Binding affinity to human wild-type AAK1 (G25 to L333 residues) expressed in bacterial expression system assessed as remaining unbound target protein level at 1000 nM by Kinomescan method relative to control. In a few lines: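 KINOMEscan competitive binding profile at 1 μM inhibitor. Remaining target binding reported as percent of DMSO control.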

For data set [6], the target named is LIM domain kinase 2 (Homo sapiens) (UniProt P53671). The data set is described as follows: Binding affinity to wild-type human full length LIMK2 (M1 to P638 residues) expressed in bacterial expression system assessed as remaining unbound target protein level at 1000 nM by Kinomescan method relative to control. In a few lines: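 Single-point competition binding screen across a panel of 468 kinases and mutants, with the inhibitor at 1 μM. Binding is read out as percent of a DMSO control, and targets below 1 percent control were classed as strong binders.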

The target in data set [7] is Hepatocyte growth factor receptor (Homo sapiens) (UniProt P08581). As to the kind of experiment: Binding affinity to wild-type human partial length MET (D1010 to S1367 residues) expressed in bacterial expression system assessed as remaining unbound target protein level at 1000 nM by Kinomescan method relative to control.
Data set [8] concerns the target Phosphatidylinositol 4,5-bisphosphate 3-kinase catalytic subunit gamma isoform (Homo sapiens) (UniProt P48736). As to the kind of experiment: Binding affinity to wild-type human partial length PIK3CG (S144 to A1102 residues) expressed in mammalian expression system assessed as remaining unbound target protein level at 1000 nM by Kinomescan method relative to control.

The target of data set [9] is Tyrosine-protein kinase ABL1 (Homo sapiens) (UniProt P00519). As to the kind of experiment: Binding affinity to wild-type human non-phosphorylated ABL1 (S229 to K512 residues) expressed in mammalian expression system assessed as remaining unbound target protein level at 1000 nM by Kinomescan method relative to control. The method, boiled down:
as §1

In data set [10] the target is Tyrosine-protein kinase Fes/Fps (Homo sapiens) (UniProt P07332). The data set is described as follows: Binding affinity to wild-type human partial length FES (I527 to R822 residues) expressed in bacterial expression system assessed as remaining unbound target protein level at 1000 nM by Kinomescan method relative to control. In a few lines: (§2)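 KINOMEscan binding panel of 468 kinases/mutants. Inhibitor was tested at a single concentration of 1 μM. Binding is reported as percent of control, defined relative to a DMSO control.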

Data set [11] addresses Interleukin-1 receptor-associated kinase 3 (Homo sapiens) (UniProt Q9Y616). The data set is described as follows: Binding affinity to wild-type human partial length IRAK3 (V147 to E596 residues) expressed in bacterial expression system assessed as remaining unbound target protein level at 1000 nM by Kinomescan method relative to control.
The species named for data set [12] is Homo sapiens. The data set is described as follows: Selectivity ratio of IC50 for recombinant full length His-tagged human CDK2/CyclinA to IC50 for recombinant full length His-tagged human CDK9/CyclinT1.
Data set [13] deals with TGF-beta receptor type-1 (Homo sapiens) (UniProt P36897). The data set is described as follows: Binding affinity to wild-type human partial length TGFBR1 (D179 to M503 residues) expressed in bacterial expression system assessed as remaining unbound target protein level at 1000 nM by Kinomescan method relative to control.
The target of data set [14] is Tyrosine-protein kinase Mer (Homo sapiens) (UniProt Q12866). The data set is described as follows: Binding affinity to wild-type human partial length MERTK (R557 to L884 residues) expressed in bacterial expression system assessed as remaining unbound target protein level at 1000 nM by Kinomescan method relative to control. The method, boiled down: as §2
The subject of data set [15] is Tyrosine-protein kinase ABL1 (Homo sapiens), P00519 [H396P]. The data set is described as follows: Binding affinity to human non-phosphorylated ABL1 H396P mutant (S229 to K512 residues) expressed in mammalian expression system assessed as remaining unbound target protein level at 1000 nM by Kinomescan method relative to control. The method, boiled down: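 KINOMEscan competition-binding profiling across the panel of 468 kinases and mutants, with inhibitor tested at 1 μM. Binding is expressed as percent of control, with DMSO as the reference control.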

In data set [16] the target is Ribosomal protein S6 kinase alpha-4 (Homo sapiens) (UniProt O75676). As to the kind of experiment: Binding affinity to wild-type human partial length N-terminal RPS6KA4 kinase domain 1 expressed in bacterial expression system assessed as remaining unbound target protein level at 1000 nM by Kinomescan method relative to control.
In data set [17] the target is Phosphatidylinositol 4,5-bisphosphate 3-kinase catalytic subunit beta isoform (Homo sapiens) (UniProt P42338). As to the kind of experiment: Binding affinity to wild-type human partial length PIK3CB (P118 to S1070 residues) expressed in mammalian expression system assessed as remaining unbound target protein level at 1000 nM by Kinomescan method relative to control.

The target in data set [18] is Peripheral plasma membrane protein CASK (Homo sapiens) (UniProt O14936). As to the kind of experiment: Binding affinity to wild-type human partial length CASK (M1 to H315 residues) expressed in mammalian expression system assessed as remaining unbound target protein level at 1000 nM by Kinomescan method relative to control. In a few lines:
(§3)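 KINOMEscan competition binding profile across a panel of 468 kinases and mutants, with the inhibitor tested at a single concentration of 1 μM. Binding is reported as percent of control, meaning signal relative to a DMSO control.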

Data set [19] deals with Cyclin-dependent kinase-like 5 (Homo sapiens) (UniProt O76039). The data set is described as follows: Binding affinity to wild-type human partial length CDKL5 (M1 to S337 residues) expressed in mammalian expression system assessed as remaining unbound target protein level at 1000 nM by Kinomescan method relative to control. In a few lines: as §3
In data set [20] the target is Macrophage-stimulating protein receptor (Homo sapiens) (UniProt Q04912). The data set is described as follows: Binding affinity to wild-type human partial length MST1R (I1057 to L1363 residues) expressed in bacterial expression system assessed as remaining unbound target protein level at 1000 nM by Kinomescan method relative to control.
The species entered for data set [21] is Homo sapiens. The data set is described as follows: Selectivity ratio of IC50 for recombinant GST-tagged human CDK3/cyclin E1 to IC50 for recombinant full length His-tagged human CDK9/CyclinT1.

Sequence of AP2-associated protein kinase 1 (Homo sapiens) (Q2M2I8 whole entry, looked up, the tested form may be a part): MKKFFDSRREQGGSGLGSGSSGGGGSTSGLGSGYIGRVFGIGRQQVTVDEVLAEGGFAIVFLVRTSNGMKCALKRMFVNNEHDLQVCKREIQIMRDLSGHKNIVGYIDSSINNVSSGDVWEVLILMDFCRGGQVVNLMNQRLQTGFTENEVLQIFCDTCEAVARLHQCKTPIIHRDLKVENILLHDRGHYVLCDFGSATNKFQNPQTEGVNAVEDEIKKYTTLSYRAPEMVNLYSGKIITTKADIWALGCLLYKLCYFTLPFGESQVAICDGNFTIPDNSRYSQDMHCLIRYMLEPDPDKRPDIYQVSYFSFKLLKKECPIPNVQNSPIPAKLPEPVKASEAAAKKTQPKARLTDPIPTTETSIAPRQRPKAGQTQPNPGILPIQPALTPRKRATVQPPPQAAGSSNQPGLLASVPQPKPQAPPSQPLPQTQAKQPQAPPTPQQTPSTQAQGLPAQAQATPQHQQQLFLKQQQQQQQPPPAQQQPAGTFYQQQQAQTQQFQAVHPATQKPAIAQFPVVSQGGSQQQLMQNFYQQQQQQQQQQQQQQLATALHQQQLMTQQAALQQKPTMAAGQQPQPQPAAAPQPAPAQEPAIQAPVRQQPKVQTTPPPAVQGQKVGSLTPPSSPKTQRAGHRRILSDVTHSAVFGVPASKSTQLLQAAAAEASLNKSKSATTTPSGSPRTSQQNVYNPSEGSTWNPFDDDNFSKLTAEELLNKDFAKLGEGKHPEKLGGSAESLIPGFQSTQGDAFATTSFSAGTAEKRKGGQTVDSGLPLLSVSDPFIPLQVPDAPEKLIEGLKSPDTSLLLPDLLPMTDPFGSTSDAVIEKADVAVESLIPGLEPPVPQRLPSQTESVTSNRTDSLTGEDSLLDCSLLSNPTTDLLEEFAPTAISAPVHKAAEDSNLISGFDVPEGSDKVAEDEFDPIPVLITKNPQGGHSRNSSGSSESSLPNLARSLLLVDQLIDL
Sequence of Interleukin-1 receptor-associated kinase 3 (Homo sapiens) (Q9Y616 whole entry, the tested form may be a part): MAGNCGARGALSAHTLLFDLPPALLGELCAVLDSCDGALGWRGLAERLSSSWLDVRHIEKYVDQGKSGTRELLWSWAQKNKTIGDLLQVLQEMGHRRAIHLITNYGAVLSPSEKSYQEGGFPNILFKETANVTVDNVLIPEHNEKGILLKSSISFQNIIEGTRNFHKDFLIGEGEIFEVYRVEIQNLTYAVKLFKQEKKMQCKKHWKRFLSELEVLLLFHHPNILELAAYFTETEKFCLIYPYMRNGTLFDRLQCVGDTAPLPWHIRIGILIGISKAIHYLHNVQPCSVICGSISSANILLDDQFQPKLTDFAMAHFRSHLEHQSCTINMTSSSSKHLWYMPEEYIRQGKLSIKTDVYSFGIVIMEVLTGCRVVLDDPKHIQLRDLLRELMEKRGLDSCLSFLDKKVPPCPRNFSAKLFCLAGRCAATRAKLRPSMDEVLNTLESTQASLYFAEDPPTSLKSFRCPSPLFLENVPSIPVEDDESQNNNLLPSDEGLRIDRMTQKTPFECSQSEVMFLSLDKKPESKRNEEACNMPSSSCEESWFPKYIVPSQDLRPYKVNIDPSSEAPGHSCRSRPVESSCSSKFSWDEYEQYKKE
Sequence of Hepatocyte growth factor receptor (Homo sapiens) (P08581 whole entry, the tested form may be a part, canonical isoform): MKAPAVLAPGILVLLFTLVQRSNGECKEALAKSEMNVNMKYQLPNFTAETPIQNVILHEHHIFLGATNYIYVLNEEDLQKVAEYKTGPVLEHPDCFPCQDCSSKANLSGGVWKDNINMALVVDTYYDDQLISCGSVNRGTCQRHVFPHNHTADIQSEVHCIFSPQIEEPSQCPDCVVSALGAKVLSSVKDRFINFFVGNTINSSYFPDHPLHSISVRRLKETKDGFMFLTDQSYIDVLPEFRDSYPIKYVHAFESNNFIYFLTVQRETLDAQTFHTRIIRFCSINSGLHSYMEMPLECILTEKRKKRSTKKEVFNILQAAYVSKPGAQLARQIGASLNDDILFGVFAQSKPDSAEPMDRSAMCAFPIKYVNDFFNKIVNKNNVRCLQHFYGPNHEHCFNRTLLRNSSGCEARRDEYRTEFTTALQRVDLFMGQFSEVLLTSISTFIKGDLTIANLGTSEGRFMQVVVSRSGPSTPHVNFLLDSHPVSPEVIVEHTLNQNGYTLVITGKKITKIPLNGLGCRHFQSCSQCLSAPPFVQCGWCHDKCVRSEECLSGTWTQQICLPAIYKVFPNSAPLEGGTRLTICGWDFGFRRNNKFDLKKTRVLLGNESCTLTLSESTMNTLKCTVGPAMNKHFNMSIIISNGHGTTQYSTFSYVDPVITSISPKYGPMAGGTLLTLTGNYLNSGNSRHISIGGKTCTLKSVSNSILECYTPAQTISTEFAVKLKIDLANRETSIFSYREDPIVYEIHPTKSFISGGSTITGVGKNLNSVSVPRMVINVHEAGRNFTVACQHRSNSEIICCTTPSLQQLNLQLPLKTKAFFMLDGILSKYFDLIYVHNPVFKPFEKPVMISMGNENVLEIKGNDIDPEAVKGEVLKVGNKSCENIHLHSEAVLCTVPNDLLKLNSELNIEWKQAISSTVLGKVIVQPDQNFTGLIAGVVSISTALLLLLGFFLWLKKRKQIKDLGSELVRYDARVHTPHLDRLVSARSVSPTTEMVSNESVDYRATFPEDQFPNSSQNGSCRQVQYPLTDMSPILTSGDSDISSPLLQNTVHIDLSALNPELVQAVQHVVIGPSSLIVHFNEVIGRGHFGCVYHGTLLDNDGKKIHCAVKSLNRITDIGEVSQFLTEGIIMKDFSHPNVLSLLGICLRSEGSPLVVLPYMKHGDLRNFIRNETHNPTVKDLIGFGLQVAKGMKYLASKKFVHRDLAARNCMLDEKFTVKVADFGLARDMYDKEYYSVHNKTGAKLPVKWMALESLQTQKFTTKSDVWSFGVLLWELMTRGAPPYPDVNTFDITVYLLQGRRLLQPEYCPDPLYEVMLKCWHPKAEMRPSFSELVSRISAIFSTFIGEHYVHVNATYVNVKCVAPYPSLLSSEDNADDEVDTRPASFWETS
Sequence of LIM domain kinase 2 (Homo sapiens) (P53671 whole entry, looked up, the tested form may be a part): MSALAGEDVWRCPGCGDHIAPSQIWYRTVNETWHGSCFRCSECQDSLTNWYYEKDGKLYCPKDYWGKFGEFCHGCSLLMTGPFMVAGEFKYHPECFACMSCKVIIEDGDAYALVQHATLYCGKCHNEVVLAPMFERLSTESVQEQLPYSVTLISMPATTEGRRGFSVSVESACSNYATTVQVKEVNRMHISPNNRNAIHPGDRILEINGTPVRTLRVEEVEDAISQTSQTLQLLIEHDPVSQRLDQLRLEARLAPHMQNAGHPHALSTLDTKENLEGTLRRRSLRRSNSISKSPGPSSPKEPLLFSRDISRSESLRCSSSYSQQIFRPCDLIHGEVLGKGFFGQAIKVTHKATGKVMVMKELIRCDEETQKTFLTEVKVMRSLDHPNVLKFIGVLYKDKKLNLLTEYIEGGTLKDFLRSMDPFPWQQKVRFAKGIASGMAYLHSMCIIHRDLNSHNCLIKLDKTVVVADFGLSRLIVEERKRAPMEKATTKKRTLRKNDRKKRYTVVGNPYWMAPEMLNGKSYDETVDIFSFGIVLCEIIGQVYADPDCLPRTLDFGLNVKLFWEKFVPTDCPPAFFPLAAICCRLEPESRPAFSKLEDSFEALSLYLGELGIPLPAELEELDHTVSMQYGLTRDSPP
Sequence of Peripheral plasma membrane protein CASK (Homo sapiens) (O14936 whole entry, the tested form may be a part): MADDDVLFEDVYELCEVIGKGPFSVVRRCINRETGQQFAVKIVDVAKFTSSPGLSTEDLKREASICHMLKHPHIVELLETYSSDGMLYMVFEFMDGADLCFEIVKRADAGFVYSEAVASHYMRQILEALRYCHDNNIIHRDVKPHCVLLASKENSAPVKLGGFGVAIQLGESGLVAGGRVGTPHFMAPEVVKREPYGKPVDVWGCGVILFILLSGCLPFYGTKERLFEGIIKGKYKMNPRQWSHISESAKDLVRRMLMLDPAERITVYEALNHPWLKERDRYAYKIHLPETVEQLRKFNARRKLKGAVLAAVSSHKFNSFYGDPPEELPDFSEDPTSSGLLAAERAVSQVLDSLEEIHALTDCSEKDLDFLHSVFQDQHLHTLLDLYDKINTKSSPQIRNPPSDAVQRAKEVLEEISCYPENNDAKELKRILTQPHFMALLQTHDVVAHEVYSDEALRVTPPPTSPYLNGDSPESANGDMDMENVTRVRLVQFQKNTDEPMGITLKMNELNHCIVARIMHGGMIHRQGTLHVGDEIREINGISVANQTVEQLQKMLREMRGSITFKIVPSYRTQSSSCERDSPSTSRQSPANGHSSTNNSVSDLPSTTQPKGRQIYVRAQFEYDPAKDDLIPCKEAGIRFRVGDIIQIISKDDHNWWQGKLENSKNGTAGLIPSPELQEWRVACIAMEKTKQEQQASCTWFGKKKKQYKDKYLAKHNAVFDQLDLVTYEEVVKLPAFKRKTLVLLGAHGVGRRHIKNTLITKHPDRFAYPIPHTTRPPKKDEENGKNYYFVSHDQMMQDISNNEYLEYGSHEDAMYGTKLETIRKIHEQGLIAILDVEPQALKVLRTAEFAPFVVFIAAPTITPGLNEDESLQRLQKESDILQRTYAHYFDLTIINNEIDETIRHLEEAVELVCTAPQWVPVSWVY
Sequence of TGF-beta receptor type-1 (Homo sapiens) (P36897 whole entry, the tested form may be a part): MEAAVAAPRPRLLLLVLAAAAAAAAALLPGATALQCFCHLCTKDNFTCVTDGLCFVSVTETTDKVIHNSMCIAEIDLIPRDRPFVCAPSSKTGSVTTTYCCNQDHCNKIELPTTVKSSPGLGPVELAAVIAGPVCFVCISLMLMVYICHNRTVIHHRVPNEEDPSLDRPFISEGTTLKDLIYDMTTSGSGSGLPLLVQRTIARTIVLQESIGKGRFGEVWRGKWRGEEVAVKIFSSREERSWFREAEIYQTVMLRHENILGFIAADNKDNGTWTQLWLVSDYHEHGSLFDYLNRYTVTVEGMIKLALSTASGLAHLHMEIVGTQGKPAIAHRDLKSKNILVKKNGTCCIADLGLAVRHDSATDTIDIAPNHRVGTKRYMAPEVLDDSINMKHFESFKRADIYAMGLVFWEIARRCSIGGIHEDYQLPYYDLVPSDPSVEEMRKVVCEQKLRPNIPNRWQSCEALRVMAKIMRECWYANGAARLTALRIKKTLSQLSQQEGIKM

With `COCCN[C@H]1CC[C@H](Nc2cc(-c3csc(NCC4(C#N)CCOCC4)n3)c(Cl)cn2)CC1`, the Activity in data set [1] amounted to 78%; in [2], 59%; in [4] it was 87%; in data set [5], 99%; in [6] it was 76%; in [7] it was 73%. Besides, the Activity was 99% in [8]; 100% in [9]; 99% in data set [10]; 96% in data set [11]; 98% in data set [13]; 94% in data set [14]. The Activity in data set [15] stood at 75%; in data set [16] it was 92%; in [17], 100%; in data set [18], 81%; in [19], 21%; in data set [20] it was 92%. In addition, in [3], the MRT last came to 3.24 h. Besides, the Ratio IC50 in the data set listed under Homo sapiens [12] and in the data set filed under Homo sapiens [21] was greater than 1000 throughout.

What is called MRT last is the average time that molecules of a dose stay in the body.
